One test deals with T1, DNA topoisomerase 1 (Homo sapiens, UniProt P11387).
T1 sequence (P11387 whole entry): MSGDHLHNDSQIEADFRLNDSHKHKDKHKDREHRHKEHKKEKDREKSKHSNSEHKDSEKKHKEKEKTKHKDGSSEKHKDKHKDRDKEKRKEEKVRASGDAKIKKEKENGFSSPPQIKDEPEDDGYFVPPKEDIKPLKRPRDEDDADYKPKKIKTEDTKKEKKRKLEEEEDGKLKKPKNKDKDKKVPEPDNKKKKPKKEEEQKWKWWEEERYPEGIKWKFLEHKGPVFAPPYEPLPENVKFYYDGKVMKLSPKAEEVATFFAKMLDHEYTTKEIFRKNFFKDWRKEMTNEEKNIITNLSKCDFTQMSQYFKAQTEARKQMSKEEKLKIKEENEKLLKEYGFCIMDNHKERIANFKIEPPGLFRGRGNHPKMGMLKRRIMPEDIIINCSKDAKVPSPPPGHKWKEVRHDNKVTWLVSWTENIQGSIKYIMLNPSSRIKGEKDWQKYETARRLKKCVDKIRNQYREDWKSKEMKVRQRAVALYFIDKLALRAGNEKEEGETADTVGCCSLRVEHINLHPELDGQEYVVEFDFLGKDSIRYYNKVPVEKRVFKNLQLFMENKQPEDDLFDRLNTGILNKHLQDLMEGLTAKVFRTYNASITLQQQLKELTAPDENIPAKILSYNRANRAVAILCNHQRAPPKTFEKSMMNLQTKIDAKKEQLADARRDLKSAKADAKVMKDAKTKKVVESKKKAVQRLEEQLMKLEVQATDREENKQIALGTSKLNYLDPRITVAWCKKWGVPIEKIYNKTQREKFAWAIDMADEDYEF
Description: Inhibit supercoil relaxation property of topoisomerase I. Summed up:
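Supercoiled pBR322 DNA (0.25 μg) incubated with topoisomerase I (0.5 unit) and ligand, 30 min at 37 °C. Then a further 30 min at 37 °C in SDS-containing loading buffer, agarose gel run overnight, and ethidium bromide staining. Supercoiled DNA remaining was quantified by laser densitometry of the photographic negative.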

The subject of another test is SK-OV-3. Nature of the test: Inhibitory concentration the viability of SKOV 3 cell population by 50%. It is filed as functional, cell-based. As to conditions: Homo sapiens.
The subject of a further test is SK-VLB. Nature of the test: Inhibitory concentration that reduced the viability of SKVLB cell population by 50%. The note with it: Homo sapiens. It counts as functional, cell-based.
The test system of the next test is HT-29. Description: Inhibitory concentration that reduced the viability of HT 29 cell population by 50%. It counts as functional, cell-based. As to conditions: Homo sapiens.
The subject of the next test is KB. Nature of the test: Inhibitory concentration that reduced the viability of KB cell population by 50%. It is filed as functional, cell-based. As to conditions: Homo sapiens. In short, it runs like this:
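KB cells in Eagle's MEM with 10% calf serum, 37 °C, humidified 5% CO2, seeded at 3 × 10³ cells/mL and cultured 24 h. Compounds added in triplicate at several concentrations, with compound-free control wells, for 3 days. Value is the concentration reducing cell count by 50%.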

Consider `CCC1(O)C(=O)OCc2c1cc1n(c2=O)Cc2cc3cc(OCCNC(=O)c4cc(NC(=O)c5cc(NC(=O)CCCN(C)C)cn5COC)cn4COC)ccc3nc2-1` (racemic), for which the IC50 against DNA topoisomerase 1 was 4.82 µM; in the test with SK-OV-3, 4.3 µM; in the test with SK-VLB, over 10 µM; in the test on HT-29, 6.2 µM; in the test on KB, 6.29 µM.
With `Cn1cc(NC(=O)c2cc(NC(=O)c3cc(NC=O)cn3C)cn2C)cc1C(=O)NCCC(=N)N` [STALLIMYCIN], the IC50 on DNA topoisomerase 1 was 2.7 µM; with SK-VLB it was over 10 µM; in the test on HT-29 it was 54.7 µM; in the test on KB, 8.4 µM.
With `CCC1(O)C(=O)OCc2c1cc1n(c2=O)Cc2cc3cc(OCC(=O)ONc4cc(C(=O)Nc5cc(C(=O)Nc6cc(C(=O)NCCCN(C)C)n(COC)c6)n(COC)c5)n(COC)c4)ccc3nc2-1` (racemic), the IC50 on DNA topoisomerase 1 was 11.9 µM; with SK-OV-3, over 10 µM; in the test with SK-VLB, over 10 µM; in the test with HT-29, over 10 µM; in the test on KB, 5.5 µM.
For the compound `CCCC(=O)Nc1cn(COC)c(C(=O)Nc2cn(COC)c(C(=O)NCCOc3ccc4nc5c(cc4c3)Cn3c-5cc4c(c3=O)COC(=O)C4(O)CC)n2)n1` (racemic), the IC50 on DNA topoisomerase 1 is 2.42 µM; in the test on SK-OV-3 it was 3.2 µM; in the test on SK-VLB, over 10 µM; in the test with HT-29, 6 µM; with KB, 3.08 µM.
On to `CCCC(=O)Nc1ccc(C(=O)Nc2cc(C(=O)Nc3cc(C(=O)NCCOc4ccc5nc6c(cc5c4)Cn4c-6cc5c(c4=O)COC(=O)C5(O)CC)n(COC)c3)n(COC)c2)n1COC` (racemic), for which the IC50 with SK-OV-3 is 3.6 µM; in the test with SK-VLB, over 10 µM; in the test with HT-29 it was 7.1 µM; in the test on KB, 5.09 µM.
`CCCC(=O)Nc1cn(COC)c(C(=O)NCCOc2ccc3nc4c(cc3c2)Cn2c-4cc3c(c2=O)COC(=O)C3(O)CC)n1` (centres undefined): the IC50 was 2.38 µM against DNA topoisomerase 1; 1.3 µM in the test on SK-OV-3; over 10 µM with SK-VLB; 6.9 µM in the test on HT-29; 1 µM in the test with KB.
With `CCCC(=O)Nc1cc(C(=O)NCCOc2ccc3nc4c(cc3c2)Cn2c-4cc3c(c2=O)COC(=O)C3(O)CC)n(COC)c1` (centres undefined), the IC50 was 5.1 µM in the test with SK-OV-3, over 10 µM with SK-VLB, 8.1 µM with HT-29 and 15.3 µM in the test with KB.
As to `Cn1cc(NC(=O)c2cc(NC(=O)CNC(=N)N)cn2C)cc1C(=O)NCCC(=N)N` [NETROPSIN], the IC50 is 62 µM on DNA topoisomerase 1, over 10 µM in the test with SK-VLB, 44.7 µM in the test on HT-29 and 47.1 µM in the test with KB.
For the compound `CCC1(O)C(=O)OCc2c1cc1n(c2=O)Cc2cc3ccccc3nc2-1` (single isomer, unassigned) [CAMPTOTHECIN], the IC50 with SK-OV-3 came out at 0.051 µM; with SK-VLB, 0.053 µM; in the test on HT-29, 0.0878 µM; in the test on KB it was 0.008 µM.
In the case of `CCC1(O)C(=O)OCc2c1cc1n(c2=O)Cc2cc3cc(OCCNC(=O)c4cc(NC(=O)CCCN(C)C)cn4COC)ccc3nc2-1` (centres undefined), the IC50 against DNA topoisomerase 1 turned out to be 2.6 µM; in the test with SK-OV-3 it was 1.5 µM; in the test with SK-VLB, 3.5 µM; in the test with HT-29, 3.4 µM; with KB it was 5.68 µM.
With `CCCC(=O)Nc1cc(C(=O)Nc2cc(C(=O)NCCOc3ccc4nc5c(cc4c3)Cn3c-5cc4c(c3=O)COC(=O)C4(O)CC)n(COC)c2)n(COC)c1` (racemic), the half-maximal inhibitory concentration (IC50) on DNA topoisomerase 1 is 16.6 µM; in the test on SK-OV-3 it was over 10 µM; with SK-VLB it was over 10 µM; in the test on HT-29 it was over 10 µM; in the test with KB it was 3.25 µM.
`COc1cccc2c1C(=O)c1c(O)c3c(c(O)c1C2=O)C[C@@](O)(C(=O)CO)C[C@@H]3O[C@H]1C[C@H](N)[C@H](O)[C@H](C)O1` [DOXORUBICIN]: the IC50 in the test with SK-OV-3 was 0.0251 µM; with SK-VLB it was 6.54 µM; with HT-29, 0.28 µM; with KB, 0.015 µM.
As to `CCC1(O)C(=O)OCc2c1cc1n(c2=O)Cc2cc3cc(OCC(=O)O)ccc3nc2-1` (centres undefined), the IC50 came out at 1.12 µM on DNA topoisomerase 1; 1.2 µM with SK-OV-3; 2.1 µM in the test with SK-VLB; 2.8 µM with HT-29; 0.25 µM in the test on KB.
On to `CCC1(O)C(=O)OCc2c1cc1n(c2=O)Cc2cc3cc(OCCN)ccc3nc2-1` (centres undefined), for which the midpoint of inhibition in the test on KB, the IC50, lay at 0.175 µM.
Regarding `CCC1(O)C(=O)OCc2c1cc1n(c2=O)Cc2cc3cc(OCC(=O)ONc4cc(C(=O)Nc5cc(C(=O)NCCCN(C)C)n(COC)c5)n(COC)c4)ccc3nc2-1` (racemic), the IC50 in the test with SK-OV-3 was over 10 µM; with SK-VLB, over 10 µM; in the test on HT-29 it was over 10 µM; in the test with KB, 0.663 µM.
As for `CCC1(O)C(=O)OCc2c1cc1n(c2=O)Cc2cc3cc(OCCNC(=O)c4cc(NC(=O)c5cc(NC(=O)c6ccc(NC(=O)CCCN(C)C)n6COC)cn5COC)cn4COC)ccc3nc2-1` (racemic), the IC50 is 1.97 µM against DNA topoisomerase 1; 9.7 µM with SK-OV-3; over 10 µM with SK-VLB; over 10 µM with HT-29; 1 µM in the test on KB.

The term IC50 denotes the concentration that inhibits the measured activity by half. Read a low IC50 as greater potency in that assay.

The values above are taken from ChEMBL document CHEMBL1130394 (J Med Chem, 1997).
